Sampled rows, rich in hits. Any-hit rate of the full collection: about 2.3%.
TRPC4 inh: inhibitors of mouse TRPC4 channel, primary screen, Fluo4 calcium, HEK293 TRPC4beta/mu-opioid cells; DAMGO-evoked Fluo4 calcium flux; hits give low values; Short transient receptor potential channel 4 (Mus musculus), Q9QUQ5; 300,000 tested, 0.39% active; B-score at 10 µM; AID 2247, 2010;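 active means B-score over 3 SD under the library average, no early fluorescence shift, positive overall ratio signal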
Target sequence (Q9QUQ5 whole entry, looked up): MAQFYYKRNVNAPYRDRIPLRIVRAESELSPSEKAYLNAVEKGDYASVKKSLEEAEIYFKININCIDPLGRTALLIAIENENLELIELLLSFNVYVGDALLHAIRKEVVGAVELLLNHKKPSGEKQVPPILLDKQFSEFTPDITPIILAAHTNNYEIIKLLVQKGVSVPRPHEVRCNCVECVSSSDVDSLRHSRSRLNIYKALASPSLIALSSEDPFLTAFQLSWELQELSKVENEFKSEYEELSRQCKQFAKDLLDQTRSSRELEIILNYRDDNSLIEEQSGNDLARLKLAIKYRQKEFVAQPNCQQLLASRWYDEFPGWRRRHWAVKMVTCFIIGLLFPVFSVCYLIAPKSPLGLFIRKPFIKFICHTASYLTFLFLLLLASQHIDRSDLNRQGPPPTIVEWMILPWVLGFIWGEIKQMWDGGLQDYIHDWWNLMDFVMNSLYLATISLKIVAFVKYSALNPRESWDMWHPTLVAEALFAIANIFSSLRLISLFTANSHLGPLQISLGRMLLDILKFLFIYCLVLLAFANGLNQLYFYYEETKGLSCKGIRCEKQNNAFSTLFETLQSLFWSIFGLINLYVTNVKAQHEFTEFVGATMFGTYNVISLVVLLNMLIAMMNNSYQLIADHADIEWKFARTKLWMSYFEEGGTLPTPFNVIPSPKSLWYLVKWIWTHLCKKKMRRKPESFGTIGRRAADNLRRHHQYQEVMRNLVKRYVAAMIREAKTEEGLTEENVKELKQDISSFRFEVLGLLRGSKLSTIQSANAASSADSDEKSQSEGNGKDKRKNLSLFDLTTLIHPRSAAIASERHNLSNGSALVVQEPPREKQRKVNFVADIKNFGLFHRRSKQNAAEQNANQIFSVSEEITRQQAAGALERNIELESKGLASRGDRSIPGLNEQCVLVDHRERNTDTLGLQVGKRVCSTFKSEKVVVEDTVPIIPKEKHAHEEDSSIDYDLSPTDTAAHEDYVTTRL
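test system = HEK293 cells with stable TRPC4beta plus mu-opioid receptor expression | detection = Fluo4 Ca2+ flux fluorescence | read-out = integrated fluorescence ratio relative to baseline, converted to per-well B score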
TRPC4 agonist: activators of mouse TRPC4 channel, primary screen, Fluo4 calcium, HEK293 TRPC4beta/mu-opioid cells. Short transient receptor potential channel 4 (Mus musculus), Q9QUQ5. Fluo4 calcium fluorescence; hits give high values. B-score at 10 µM. 310,000 tested, 0.49% active;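 active means B-score above 5 SD of library B-scores, and initial fluorescence ratio not above library mean plus 5 SD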;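 further: positive B-score marks a calcium rise read as TRPC4 activation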
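System: HEK293 cells stably co-expressing mouse TRPC4beta and mu-opioid receptor; Schedule: Fluo4 dye loading 45 min at room temperature, 110 s recording; Detection: Fluo4 fluorescence, kinetic; Evaluation: B-scored integrated calcium fluorescence ratio; Controls: buffer (low) and maximal DAMGO (high).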
TRPC6 act: mouse TRPC6 channel activators, primary screen, cell-based, HEK293, membrane potential dye; 310,000 tested, 0.13% active; B-score at 10 µM; HEK293-TRPC6 membrane potential dye fluorescence; hits give high values; Short transient receptor potential channel 6 (Mus musculus), Q61143;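 active means B-score of the integrated fluorescence ratio above library mean plus 3 SD, and starting fluorescence ratio within library mean plus 5 SD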;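 further: higher score means more depolarization so channel activation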
TRPC6 inh: mouse TRPC6 channel inhibitors, primary screen, cell-based, HEK293, membrane potential dye; Short transient receptor potential channel 6 (Mus musculus), Q61143; B-score at 10 µM; ACh-evoked depolarization; hits give low values; 310,000 tested, 1.1% active;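 active means B-score under library mean minus 3 SD, initial fluorescence not abnormally high, positive integrated signal ratio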;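 further: B-score derived from integrated fluorescence ratio over the kinetic read; more negative B-score means stronger inhibition of depolarization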
TRPC4 potent: positive allosteric modulators of TRPC4, primary screen, cell-based, mouse TRPC4beta, HEK293 mu-opioid, Fluo-4 calcium. Short transient receptor potential channel 4 (Mus musculus), Q9QUQ5. DAMGO EC20, Fluo-4 Ca2+ flux; hits give high values. B-score at 10 µM. 310,000 tested, 0.42% active;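 active means B-score of calcium response area above 5 SD of library B-scores, with initial fluorescence ratio within 5 SD of library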;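 further: B-score of integrated fluorescence ratio over time as area under calcium response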
TRPC4 spec 2: mouse TRPC4 off-target activity of TRPC6 inhibitors, second screen; shares compounds with TRPC6 inh; HEK293 TRPC4/MOR, membrane potential dye fluorescence; channel activated by saturating DAMGO dose; inhibition, % at 10 µM; 920 tested, 42% active; AID 2776;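 active means compounds whose fluorescence signal differed from control wells by over 3 SD, either direction, in both duplicate plates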
TRPC4 spec: mouse TRPC4 modulation by TRPC6 hits, confirmation, selectivity assay for TRPC6 inhibitor project, cell-based, HEK293 TRPC4/mu-opioid, membrane potential dye | AID 2777, 2010 | 920 tested, 61% active | activity change, negative = inhibition, % at 10 µM | membrane potential fluorescence | shares compounds with TRPC6 inh;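 active means rise or fall in signal beyond 3 SD of buffer-only wells in both replicate plates, either sign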;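 further: integrated kinetic ratio of fluorescence range over baseline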
HEK293 MPD ctr 2-1: nonspecific membrane potential effects, parental HEK293, confirmation, counter-screen for TRPC6 inhibitor project, cell-based, second counter screen; shares compounds with TRPC6 inh; parental HEK293 membrane potential dye fluorescence; maximal acetylcholine challenge after compound addition; signal change vs control, % at 10 µM; 920 tested, 31% active; AID 2779, 2010;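 active means membrane potential signal moving either way by over 3 SD of the maximum-effect control, in both duplicate plates, meaning non-specific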
HEK293 MPD ctr-1: membrane potential modulation in parental HEK293, confirmation, counter-screen for TRPC6 inhibitor project, cell-based; membrane potential signal change, % at 10 µM; 920 tested, 60% active; parental HEK293 membrane potential dye fluorescence; shares compounds with TRPC6 inh; AID 2780, 2010;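 active means membrane potential signal shifting up or down by more than 3 SD of buffer-only wells, on both duplicate plates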
HEK293 MPD ctr-2: parental HEK293 membrane potential modulation, confirmation, counter-screen for TRPC6 modulator project, cell-based | shares compounds with TRPC6 inh | membrane potential dye fluorescence | membrane potential signal change, % at 10 µM | 2,400 tested, 51% active | AID 488924, 2010;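 active means membrane potential signal moves up or down beyond 5 SD from buffer-only wells, on both duplicate plates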
HEK293 MPD ctr 2-2: parental HEK293 nonspecific activity of TRPC6 modulators, second screen. shares compounds with TRPC6 inh. membrane potential dye fluorescence; after compound, maximal acetylcholine stimulation. inhibition, % at 10 µM. 2,400 tested, 14% active. AID 488926;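 active means membrane potential signal drops by more than 5 SD from the mean control signal, in both duplicate plates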;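 further: plate controls were acetylcholine ECmax control wells for no effect and buffer only wells for full effect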
TRPC4/MOR mod: TRPC4 modulation by TRPC6 hit compounds, confirmation, selectivity assay for TRPC6 modulator project, cell-based, HEK293 TRPC4/mu-opioid, membrane potential dye, mouse. shares compounds with TRPC6 inh. membrane potential fluorescence. percent change from control (negative = decrease, positive = increase), % at 10 µM. 2,400 tested, 69% active;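 active means membrane potential signal moved up or down beyond 5 SD of buffer control wells, in both duplicate plates, actives on both sides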;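 further: plate controls were assay buffer wells for no effect and DAMGO maximal-effect wells for full effect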
TRPC4 ctr inh 2: mouse TRPC4 off-target activity of TRPC6 modulators, second screen; shares compounds with TRPC6 inh; HEK293 TRPC4/mu-opioid, membrane potential dye fluorescence; stimulated with maximal-effect DAMGO; inhibition, % at 10 µM; 2,400 tested, 55% active;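 active means drop in membrane potential signal beyond 5 SD of the control wells in both duplicate plates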;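 further: TRPC4 counter screen for TRPC6 hits run under conditions tuned for TRPC6 not TRPC4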
TRPC6 block conf: mouse TRPC6 channel inhibitors, confirmation, HEK293 cells, membrane potential dye, duplicate; shares compounds with TRPC6 inh; ACh-evoked depolarization; inhibition, % at 10 µM; 3,300 tested, 43% active; AID 488960, 2010;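 active means fluorescence ratio falls more than 5 SD below the full-stimulation control mean, in both duplicate runs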;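 further: integrated fluorescence ratio of peak minus minimum over baseline after agonist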
TRPC6 act confirm: mouse TRPC6 channel activators, confirmation, HEK293 cells, membrane potential dye, duplicate; shares compounds with TRPC6 inh; HEK293-TRPC6 membrane potential dye fluorescence, FDSS; activation, % at 10 µM; 2,800 tested, 11% active; AID 488961, 2010;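 active means ratio signal rise beyond 5 SD above unstimulated control wells' mean, seen in both duplicate runs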;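 further: plate controls were buffer EC0 wells for no effect and acetylcholine ECmax response for full effect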
The depositor's hits bear a star; i = inactive; · = not tested or not shown.

SMILES	TRPC4 inh	TRPC4 agonist	TRPC6 act	TRPC6 inh	TRPC4 potent	HEK293 MPD ctr-2	HEK293 MPD ctr 2-2	TRPC4/MOR mod	TRPC4 ctr inh 2	TRPC6 block conf	TRPC6 act confirm	others
C=CCOc1ccc(Cl)cc1CNC1CCCC1	-6*	i	i	-7.3*	i	321%*	83%*	76%*	91%*	72%*	·
Cn1c(SCC(=O)Nc2sc3c(c2C#N)CCC3)nnc1C1COc2ccccc2O1 (stereo not drawn)	i	i	i	-11*	i	·	·	·	·	63%*	·	TRPC4 spec 2=i;TRPC4 spec=i;HEK293 MPD ctr 2-1=i;HEK293 MPD ctr-1=i
N#Cc1c2ccc(O)cc2n2ccccc12	i	i	16*	-6.8*	i	436%*	86%*	55%*	i	64%*	126%*
COc1ccc(-c2coc3cc(OC)cc(O)c3c2=O)cc1	i	i	i	-8.6*	i	i	i	i	i	i	i
COc1c2ccoc2nc2c(OC)c(OCC(OC(C)=O)C(C)(C)O)ccc12 (stereo not drawn)	i	i	i	i	i	·	·	·	·	·	·
COc1ccccc1Nc1c2ccccc2nc2ccccc12	i	i	i	-6.7*	i	-182%*	i	-36%*	68%*	50%*	i
CCCCOc1ccc(C2=CSC3=NCCN23)cc1[N+](=O)[O-]	i	i	i	-5.1*	i	-75%*	i	-20%*	44%*	44%*	i
Cc1ccc2cc3cc(C(=O)NCCCN4CCCC4=O)oc3nc2c1	i	i	i	i	i	·	·	·	·	·	·
c1coc(CNc2ncnc3sc4c(c23)CCCCC4)c1	i	i	i	i	i	·	·	·	·	·	·
CCOc1ccc(NC(=O)c2sc3nc(C)nc(N4CCOCC4)c3c2C)cc1	i	i	i	i	i	·	·	·	·	·	·
Cc1cccc(C(=O)N=c2c(C#N)cc3c(=O)n4cccc(C)c4nc3n2Cc2ccco2)c1	i	i	i	-5.1*	i	124%*	i	-54%*	36%*	i	i
O=C(O)CSc1nnc(-c2cccc(S(=O)(=O)N3CCOCC3)c2)n1-c1cccc(Cl)c1	i	i	i	i	i	·	·	·	·	·	·
COc1cccc(OC)c1C(=O)NC(C)C12CC3CC(CC(C3)C1)C2 (stereo not drawn)	i	i	i	i	i	·	·	·	·	·	·
CN(C)c1cc(NC(=O)CNC(C)(C)C)c2ccccc2n1	i	i	i	-9.2*	i	-192%*	i	-36%*	50%*	i	i
Cc1ccc(O)c(NC(=O)c2cc3nc4c(c(C(F)(F)F)n3n2)CCc2ccccc2-4)c1	i	i	i	i	i	·	·	·	·	·	·
Cc1ccc(CNC(=O)c2cc3c(=O)n(C)c4ccccc4c3n2C)cc1	i	i	i	i	i	·	·	·	·	·	·
CCOC(=O)C(=O)Nc1ccc(OCc2ccccc2)cc1	i	i	i	i	i	·	·	·	·	·	·
COc1ccc(NC(=O)c2ccccc2Oc2ccccc2)cc1	i	i	i	i	i	·	·	·	·	·	·
Cc1ccc(NC(=O)CSc2ccc(-c3ccccn3)nn2)cc1F	i	i	i	i	i	·	·	·	·	·	·
CSc1ccc(S(=O)(=O)N2CCN(Cc3ccc4c(c3)OCO4)CC2)cc1	i	i	i	-5*	i	i	i	i	i	40%*	i
O[C@@H]1CN(Cc2ccccc2Cl)CC[C@H]1N1CCOCC1	i	i	i	i	i	·	·	·	·	·	·
COc1ccc(CCC(C)NC2C3CC4CC(C3)CC2C4)cc1 (stereo not drawn)	i	i	i	-8.5*	i	·	·	·	·	94%*	·	TRPC4 spec 2=66%*;TRPC4 spec=37%*;HEK293 MPD ctr 2-1=-12%*;HEK293 MPD ctr-1=21%*
COc1ccc(CCn2nc(C)c([N+](=O)[O-])c2C)cc1	i	i	i	-5.2*	i	i	i	20%*	i	i	·
Cc1cccnc1NC(=O)CCNC(=O)c1ccc(Br)cc1	i	i	i	i	i	·	·	·	·	·	·
NC(=O)C[N+]1(CC#CC(O)(c2ccccc2)c2ccccc2)CCCC1	i	i	i	i	i	·	·	·	·	·	·
